Activity data for two compounds are collected here from ChEMBL document CHEMBL4330063, “New naphthopyran analogues of LY290181 as potential tumor vascular-disrupting agents” (Eur J Med Chem, 2019).

In experiment [1] the test system is Chorioallantoic membrane. Nature of the experiment: Antiangiogenic activity in Leghorn chicken embryo chorioallantoic membrane assessed as disruption of smaller blood vessels at 5 nmol after 24 hrs by light microscopic analysis. In kind it is functional, tissue-based. The conditions noted are these: Gallus gallus. The essentials: (§1)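 Fertilized chicken eggs, CAM assay. Compound was applied topically into a small silicon foil ring placed on the CAM. The membrane and its extraembryonal blood vessels were monitored over 24 h, with observations at 6 h and 24 h post application.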

In experiment [2] the test system is A2780. Nature of the experiment: Antivascular activity against human A2780 cells xenografted in nude mouse assessed as induction of hemorrhages at tumor core at 100 mg/kg administered on every other day and measured after 24 hrs by H and E staining based histopathological analysis. In kind it is functional, organism-based. A general note: Xenograft models place foreign cells or tissue in a host animal.

The subject of experiment [3] is A2780. Kind of experiment: Antivascular activity against human A2780 cells xenografted in nude mouse assessed as induction of necrosis at tumor core at 100 mg/kg […] and measured after 24 hrs by H and E staining based histopathological analysis. The format is functional, organism-based. The essentials:
(§2)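 Mice bore A2780 tumor xenografts. Compound was formulated in tween80/ethanol (1:1) and injected as single doses. Tumors were inspected for discoloration as a sign of vascular disruption, and treated tumors were examined histologically for hemorrhage and necrosis.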

Experiment [4] relates to Chorioallantoic membrane. Nature of the experiment: Antiangiogenic activity in Leghorn chicken embryo chorioallantoic membrane assessed as disruption of smaller blood vessels at 5 nmol after 6 hrs by light microscopic analysis. The following applies: Gallus gallus. In kind it is functional, tissue-based. The gist of the method:
as §1

In experiment [5] the test system is Chorioallantoic membrane. Nature of the experiment: Antiangiogenic activity in Leghorn chicken embryo chorioallantoic membrane assessed as reduction in diameter of main blood vessel at 5 nmol after 24 hrs by light microscopic analysis. The conditions noted are these: Gallus gallus. In kind it is functional, tissue-based. The essentials: as §1
For experiment [6], the system named is Chorioallantoic membrane. Nature of the experiment: Antiangiogenic activity in Leghorn chicken embryo chorioallantoic membrane assessed as induction of hemorrhages at 5 nmol after 24 hrs by light microscopic analysis. In kind it is functional, tissue-based. The conditions noted are these: Gallus gallus. The gist of the method:
as §1

For experiment [7], the system named is Chorioallantoic membrane. Nature of the experiment: Antiangiogenic activity in Leghorn chicken embryo chorioallantoic membrane assessed as induction of hemorrhages at 5 nmol after 6 hrs by light microscopic analysis. In kind it is functional, tissue-based. The following applies: Gallus gallus. The essentials:
as §1

The subject of another experiment is A2780cis. Kind of experiment: Antitumor activity against human A2780cis xenografted in nude mouse at 60 mg/kg, ip administered on day 0, 4, 11 and 16. The format is functional, organism-based.
Experiment [8] relates to Chorioallantoic membrane. Kind of experiment: Antiangiogenic activity in Leghorn chicken embryo chorioallantoic membrane assessed as reduction in blood vessel area at 5 nmol after 6 hrs by light microscopic analysis relative to control. In kind it is functional, tissue-based. Further details: scale not given: the % may be the effect or the level left. The following applies: Gallus gallus. The gist of the method: (§3)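 The CAM assay was run with topical application into a silicon foil ring atop the CAM of fertilized chicken eggs. Area covered by blood vessels was quantified by fractal analysis relative to control.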

For experiment [9], the system named is Chorioallantoic membrane. Nature of the experiment: Antiangiogenic activity in Leghorn chicken embryo chorioallantoic membrane assessed as effect on blood vessel length at 5 nmol after 6 hrs by light microscopic analysis. The format is functional, tissue-based. The following applies: Gallus gallus. The essentials: as §1
Experiment [10] has as its system A2780. Nature of the experiment: Antivascular activity against human A2780 cells xenografted in nude mouse assessed as tumor discoloration at 200 mg/kg administered on every other day and measured after 24 hrs. The format is functional, organism-based. The conditions noted are these: in the assay text read “administered as single dose” for “administered on every other day”. The gist of the method:
as §2

Experiment [11] has as its system Chorioallantoic membrane. Kind of experiment: Antiangiogenic activity in Leghorn chicken embryo chorioallantoic membrane assessed as effect on blood vessel length at 10 nmol after 6 hrs by light microscopic analysis. The format is functional, tissue-based. The following applies: Gallus gallus. The essentials:
as §1

Experiment [12] concerns Chorioallantoic membrane. Nature of the experiment: Antiangiogenic activity in Leghorn chicken embryo chorioallantoic membrane assessed as disruption of smaller blood vessels at 10 nmol after 24 hrs by light microscopic analysis. The format is functional, tissue-based. The following applies: Gallus gallus. The gist of the method:
as §1

Experiment [13] has as its system Chorioallantoic membrane. Kind of experiment: Antiangiogenic activity in Leghorn chicken embryo chorioallantoic membrane assessed as disruption of smaller blood vessels at 10 nmol after 6 hrs by light microscopic analysis. In kind it is functional, tissue-based. The conditions noted are these: Gallus gallus. The gist of the method:
as §1

The subject of experiment [14] is Chorioallantoic membrane. Nature of the experiment: Antiangiogenic activity in Leghorn chicken embryo chorioallantoic membrane assessed as reduction in blood vessel area at 10 nmol after 6 hrs by light microscopic analysis relative to control. The conditions noted are these: Gallus gallus. Set-up: scale not given: the % may be the effect or the level left. In kind it is functional, tissue-based. The essentials:
as §3

Experiment [15] relates to Chorioallantoic membrane. Kind of experiment: Antiangiogenic activity in Leghorn chicken embryo chorioallantoic membrane assessed as reduction in diameter of main blood vessel at 10 nmol after 24 hrs by light microscopic analysis. The format is functional, tissue-based. The conditions noted are these: Gallus gallus. The gist of the method:
as §1

The subject of experiment [16] is Chorioallantoic membrane. Nature of the experiment: Antiangiogenic activity in Leghorn chicken embryo chorioallantoic membrane assessed as induction of hemorrhages at 10 nmol after 6 hrs by light microscopic analysis. The format is functional, tissue-based. The conditions noted are these: Gallus gallus. The essentials:
as §1

In experiment [17] the test system is Chorioallantoic membrane. Kind of experiment: Antiangiogenic activity in Leghorn chicken embryo chorioallantoic membrane assessed as induction of hemorrhages at 10 nmol after 24 hrs by light microscopic analysis. The format is functional, tissue-based. The conditions noted are these: Gallus gallus. The gist of the method:
as §1

Calls of active or inactive are those of the source. No cut-off for these calls is given here.

For `N#CC1=C(N)Oc2c(ccc3ccccc23)C1c1cc(F)cc(F)c1` (stereo not drawn), the result with Chorioallantoic membrane [1] and in the experiment with Chorioallantoic membrane [6] was inactive. Besides, the outcome with A2780 [2], in the experiment on A2780 [3], in the experiment on Chorioallantoic membrane [4], with Chorioallantoic membrane [5], in the experiment with Chorioallantoic membrane [7] and with A2780cis was Active. For the same compound, the result in the experiment with Chorioallantoic membrane [9] was Active. The Activity with Chorioallantoic membrane [8] is 59%.

Regarding `N#CC1=C(N)Oc2c(ccc3ccccc23)C1c1cccc([N+](=O)[O-])c1` (stereo not drawn), the outcome in the experiment on A2780 [10], in the experiment on Chorioallantoic membrane [12] and with Chorioallantoic membrane [17] was inactive. Also, the result in the experiment on Chorioallantoic membrane [11], in the experiment on Chorioallantoic membrane [13], in the experiment on Chorioallantoic membrane [15] and with Chorioallantoic membrane [16] was Active. Besides, the Activity in the experiment on Chorioallantoic membrane [14] is 32%.
